Activity calls are given as the source filed them. The rule behind the calls is not given here.
Columns and labels:
Mus musculus [1] = assay: Anticonvulsant activity in Swiss Albino mouse at 300 mg/kg, ip after 4 hrs by MES test; type: functional, organism-based; design: dose 300 mg/kg
How it was run: (§1)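 Mice (Swiss, 20-25 g) given i.p. doses of 30, 100 and 300 mg/kg under ADD program protocols, three per group, examined at 0.5 and 4 h in MES, scPTZ, scSTY or scPIC seizure tests. Value is the minimum dose protecting half or more of the mice.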

Mus musculus [2] = assay: Anticonvulsant activity in Swiss Albino mouse at 300 mg/kg, ip after 0.5 hr by scSTY test; type: functional, organism-based; design: dose 300 mg/kg; how it was run: as §1
Mus musculus [3] = assay: Neurotoxicity in Swiss Albino mouse at 300 mg/kg, ip after 4 hrs by rotarod test; type: functional, organism-based; design: dose 300 mg/kg
How it was run: (§2)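 Swiss mice (20-25 g) are trained on an accelerating rotorod (10 rpm, 3.2 cm rod), then injected i.p. at 30, 100 or 300 mg/kg, with three per group. Neurotoxicity means failure to keep equilibrium for at least 1 min in each of three trials, checked at 0.5 and 4 h. The value reported is the minimum dose affecting half or more of the mice.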

Mus musculus [4] = assay: Anticonvulsant activity in Swiss Albino mouse at 300 mg/kg, ip after 4 hrs by scPIC test; type: functional, organism-based; design: dose 300 mg/kg; how it was run: as §1
Mus musculus [5] = assay: Anticonvulsant activity in Swiss Albino mouse at 300 mg/kg, ip after 4 hrs by scSTY test; type: functional, organism-based; design: dose 300 mg/kg; how it was run: as §1
Mus musculus [6] = assay: Anticonvulsant activity in Swiss Albino mouse at 300 mg/kg, ip after 0.5 hr by scPIC test; type: functional, organism-based; design: dose 300 mg/kg; how it was run: as §1
Mus musculus [7] = assay: Analgesic activity in Swiss Albino mouse assessed as number of acetic acid-induced writhing per 30 min after 100 mg/kg, ip; type: functional
How it was run: (§3)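 Mice in groups of six dosed i.p. at 100 mg/kg, controls receiving 30% v/v PEG 400 in water. Writhing induced by i.p. 0.1 mL of 3% v/v acetic acid 1 h after drug. Writhes (abdominal stretch with at least one hind limb extended) counted over 30 min; % inhibition calculated. Mean ± SEM, Student's t test.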

Mus musculus [8] = assay: Analgesic activity in Swiss Albino mouse assessed as inhibition of acetic acid-induced writhing responses at 100 mg/kg, ip; type: functional; settings: for inhibition in vivo at 100 mg/kg: route intraperitoneal; how it was run: as §3
Mus musculus [9] = assay: Anticonvulsant activity in Swiss Albino mouse at 300 mg/kg, ip after 0.5 hr by scPTZ test; type: functional, organism-based; design: dose 300 mg/kg; how it was run: as §1
Mus musculus [10] = assay: Anticonvulsant activity in Swiss Albino mouse at 300 mg/kg, ip after 0.5 hr by MES test; type: functional, organism-based; design: dose 300 mg/kg; how it was run: as §1
Mus musculus [11] = assay: Neurotoxicity in Swiss Albino mouse at 300 mg/kg, ip after 0.5 hr by rotarod test; type: functional, organism-based; design: dose 300 mg/kg; how it was run: as §2
Rattus norvegicus [12] = assay: Antihyperalgesic effects in Sprague-Dawley rat SNL model assessed as duration of paw withdrawal at 100 mg/kg, ip after 0.5 hr, ip; type: functional; settings: route intraperitoneal
How it was run: (§4)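 L5 SNL rats (n = 4), dosed 100 mg/kg i.p. (vehicle 30% v/v PEG 400 in water). Pin-prick to midplantar ipsilateral left hindpaw; withdrawal duration, mean of three responses; ≥2 s defined abnormal. Mean ± SEM; one-way ANOVA with Bonferroni versus predrug.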

Rattus norvegicus [13] = assay: Effect on spontaneous pain in Sprague-Dawley rat SNL model assessed as duration of paw withdrawal at 100 mg/kg, ip after 1 hr; type: functional; settings: route intraperitoneal
How it was run: (§5)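 Rats underwent left L5 spinal nerve ligation (Kim and Chung) under i.p. pentobarbital (65 mg/kg). Spontaneous pain is recorded for 5 min after 10 min acclimatization, as cumulative duration the ipsilateral paw is lifted, excluding locomotor lifts. Dosing is 100 mg/kg i.p. in 30% v/v PEG 400/water, with testing at 0.5–2.5 h. Four rats, mean ± SEM versus predrug, one-way ANOVA with Bonferroni.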

Rattus norvegicus [14] = assay: Anti-dynamic allodynia effect in Sprague-Dawley rat SNL model assessed as latency to paw withdrawal 100 mg/kg, ip after 1 hr; type: functional; settings: route intraperitoneal
How it was run: (§6)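 Left L5 spinal nerve ligation rats, tested preoperatively and 9 days postoperatively, then given 100 mg/kg i.p. (vehicle 30% v/v PEG 400 in water). After 10 min acclimatization, plantar surface of affected paw stroked mildly with a cotton-bud; paw lift response recorded. n = 4; retested 0.5-2.5 h post-dose.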

Rattus norvegicus [15] = assay: Antihyperalgesic effects in Sprague-Dawley rat SNL model assessed as duration of paw withdrawal at 100 mg/kg, ip after 1 hr, ip; type: functional; settings: route intraperitoneal; how it was run: as §4
Rattus norvegicus [16] = assay: Antihyperalgesic effects in Sprague-Dawley rat SNL model assessed as duration of paw withdrawal at 100 mg/kg, ip after 2.5 hrs, ip; type: functional; settings: route intraperitoneal; how it was run: as §4
Rattus norvegicus [17] = assay: Antihyperalgesic effects in Sprague-Dawley rat SNL model assessed as duration of paw withdrawal at 100 mg/kg, ip after 2 hrs, ip; type: functional; settings: route intraperitoneal; how it was run: as §4
Rattus norvegicus [18] = assay: Antihyperalgesic effects in Sprague-Dawley rat CCI model assessed as duration of paw withdrawal at 100 mg/kg, ip after 2 hrs; type: functional; settings: route intraperitoneal
Rattus norvegicus [19] = assay: Antihyperalgesic effects in Sprague-Dawley rat CCI model assessed as duration of paw withdrawal at 100 mg/kg, ip after 1 hr; type: functional; settings: route intraperitoneal
Rattus norvegicus [20] = assay: Antihyperalgesic effects in Sprague-Dawley rat SNL model assessed as duration of paw withdrawal at 100 mg/kg, ip after 1.5 hrs, ip; type: functional; settings: route intraperitoneal; how it was run: as §4
Rattus norvegicus [21] = assay: Antihyperalgesic effects in Sprague-Dawley rat CCI model assessed as duration of paw withdrawal at 100 mg/kg, ip after 0.5 hr; type: functional; settings: route intraperitoneal
Rattus norvegicus [22] = assay: Anti-dynamic allodynia effect in Sprague-Dawley rat SNL model assessed as latency to paw withdrawal 100 mg/kg, ip after 2.5 hrs; type: functional; settings: route intraperitoneal; how it was run: as §6
Rattus norvegicus [23] = assay: Effect on spontaneous pain in Sprague-Dawley rat SNL model assessed as duration of paw withdrawal at 100 mg/kg, ip after 0.5 hr; type: functional; settings: route intraperitoneal; how it was run: as §5
Rattus norvegicus [24] = assay: Anti-dynamic allodynia effect in Sprague-Dawley rat SNL model assessed as latency to paw withdrawal 100 mg/kg, ip after 1.5 hrs; type: functional; settings: route intraperitoneal; how it was run: as §6
Rattus norvegicus [25] = assay: Anti-dynamic allodynia effect in Sprague-Dawley rat SNL model assessed as latency to paw withdrawal 100 mg/kg, ip after 2 hrs; type: functional; settings: route intraperitoneal; how it was run: as §6
Rattus norvegicus [26] = assay: Antihyperalgesic effects in Sprague-Dawley rat CCI model assessed as duration of paw withdrawal at 100 mg/kg, ip after 1.5 hrs; type: functional; settings: route intraperitoneal
Rattus norvegicus [27] = assay: Effect on spontaneous pain in Sprague-Dawley rat SNL model assessed as duration of paw withdrawal at 100 mg/kg, ip after 2 hrs; type: functional; settings: route intraperitoneal; how it was run: as §5
Rattus norvegicus [28] = assay: Effect on spontaneous pain in Sprague-Dawley rat SNL model assessed as duration of paw withdrawal at 100 mg/kg, ip after 2.5 hrs; type: functional; settings: route intraperitoneal; how it was run: as §5
Rattus norvegicus [29] = assay: Anti-dynamic allodynia effect in Sprague-Dawley rat SNL model assessed as latency to paw withdrawal 100 mg/kg, ip after 0.5 hr; type: functional; settings: route intraperitoneal; how it was run: as §6
Rattus norvegicus [30] = assay: Effect on spontaneous pain in Sprague-Dawley rat SNL model assessed as duration of paw withdrawal at 100 mg/kg, ip after 1.5 hrs; type: functional; settings: route intraperitoneal; how it was run: as §5
Rattus norvegicus [31] = assay: Antihyperalgesic effects in Sprague-Dawley rat CCI model assessed as duration of paw withdrawal at 100 mg/kg, ip after 2.5 hrs; type: functional; settings: route intraperitoneal
Rattus norvegicus [32] = assay: Effect on spontaneous pain in Sprague-Dawley rat CCI model assessed as duration of paw withdrawal at 100 mg/kg, ip after 1 hr; type: functional; settings: route intraperitoneal
How it was run: (§7)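 CCI rats (n = 4) dosed 100 mg/kg i.p. (vehicle 30% v/v PEG 400 in water). After 10 min acclimatization in a cage 5 cm above ground, cumulative time the ipsilateral paw was held off the floor over 5 min recorded, excluding locomotion lifts. Mean ± SEM; ANOVA/Bonferroni versus predrug.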

Rattus norvegicus [33] = assay: Effect on spontaneous pain in Sprague-Dawley rat CCI model assessed as duration of paw withdrawal at 100 mg/kg, ip after 1.5 hrs; type: functional; settings: route intraperitoneal
How it was run: (§8)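 Unilateral CCI of sciatic nerve (Bennett and Xie) in Sprague-Dawley rats under i.p. pentobarbital sodium (65 mg/kg). Spontaneous pain is scored over 5 min after 10 min acclimatization, as cumulative time the ipsilateral paw is held off the floor. Paw lifts from locomotion or repositioning are excluded. Drug is given at 100 mg/kg i.p. with 30% v/v PEG 400 vehicle. Mean ± SEM, n = 4, compared with predrug by ANOVA/Bonferroni.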

Rattus norvegicus [34] = assay: Effect on spontaneous pain in Sprague-Dawley rat CCI model assessed as duration of paw withdrawal at 100 mg/kg, ip after 0.5 hr; type: functional; settings: route intraperitoneal; how it was run: as §7
Rattus norvegicus [35] = assay: Effect on spontaneous pain in Sprague-Dawley rat CCI model assessed as duration of paw withdrawal at 100 mg/kg, ip after 2 hrs; type: functional; settings: route intraperitoneal; how it was run: as §8
Rattus norvegicus [36] = assay: Effect on spontaneous pain in Sprague-Dawley rat CCI model assessed as duration of paw withdrawal at 100 mg/kg, ip after 2.5 hrs; type: functional; settings: route intraperitoneal; how it was run: as §8

SMILES	Activity (Mus musculus [1])	Activity (Mus musculus [2])	Activity (Mus musculus [3])	Activity (Mus musculus [4])	Activity (Mus musculus [5])	Activity (Mus musculus [6])	Activity (Mus musculus [9])	Activity (Mus musculus [10])	Activity (Mus musculus [11])	Activity (Mus musculus [7]; route intraperitoneal)	inhibition in vivo at 100 mg/kg (Mus musculus [8])	Activity (Rattus norvegicus [12])	Activity (Rattus norvegicus [13])	Activity (Rattus norvegicus [14])	Activity (Rattus norvegicus [15])	Activity (Rattus norvegicus [16])	Activity (Rattus norvegicus [17])	Activity (Rattus norvegicus [20])	Activity (Rattus norvegicus [22])	Activity (Rattus norvegicus [23])	also measured
CCC1(C)CC(=O)NC1=O (stereo unspecified)	inactive	inactive	inactive	inactive	inactive	inactive	Active	inactive	inactive												Activity (Mus musculus [7]): inactive; Activity (Mus musculus [8]): inactive
C/C(=N\NC(=O)NCCCC(=O)O)c1ccc([N+](=O)[O-])cc1	inactive	inactive	inactive	inactive	inactive	inactive	inactive	inactive	inactive	61	67%										
O=C(O)CCCNC(=O)NN=C1CCCCC1	inactive	inactive	inactive	inactive	inactive	Active	Active	inactive	inactive	32	82%	14.7 s	20.2 s	5.6 s	19.7 s	12.8 s	11.3 s	15.6 s	0.24 s	21.2 s	Activity (Rattus norvegicus [18]): 5.2 s; Activity (Rattus norvegicus [19]): 24.8 s; Activity (Rattus norvegicus [21]): 20.3 s; Activity (Rattus norvegicus [24]): 1.8 s; Activity (Rattus norvegicus [25]): 0.2 s; Activity (Rattus norvegicus [26]): 4.8 s; Activity (Rattus norvegicus [27]): 10.6 s; Activity (Rattus norvegicus [28]): 10.8 s; Activity (Rattus norvegicus [29]): 5.2 s; Activity (Rattus norvegicus [30]): 10.8 s; Activity (Rattus norvegicus [31]): 7 s
O=C(O)CCCNC(=O)N/N=C/c1ccc([N+](=O)[O-])cc1	inactive	inactive	inactive	inactive	inactive	inactive	inactive	inactive	Active	18.7	90%			4.3 s					1.34 s		Activity (Rattus norvegicus [32]): 9.2 s; Activity (Rattus norvegicus [33]): 13.6 s; Activity (Rattus norvegicus [34]): 10.2 s; Activity (Rattus norvegicus [35]): 11.3 s; Activity (Rattus norvegicus [36]): 17.2 s; Activity (Rattus norvegicus [24]): 1.5 s; Activity (Rattus norvegicus [25]): 1.8 s; Activity (Rattus norvegicus [29]): 14.5 s
O=C(O)CCCNC(=O)NN=C(c1ccccc1)c1ccccc1	inactive	Active	inactive	Active	Active	Active	inactive	Active	Active	13.3	93%	18.4 s	18.5 s		19.9 s	15 s	13.7 s	18.5 s		15.1 s	Activity (Rattus norvegicus [27]): 10.9 s; Activity (Rattus norvegicus [28]): 8.8 s; Activity (Rattus norvegicus [30]): 13.4 s
CC(=O)Oc1ccccc1C(=O)O [ASPIRIN]	inactive	inactive	inactive	inactive	inactive	inactive	inactive	inactive	inactive	5.7	97%										
